ChEMBL document CHEMBL1123559, “Inhibition of phenylethanolamine N-methyltransferase (PNMT) by aromatic hydroxy-substituted 1,2,3,4,-tetrahydroisoquinolines: further studies on the hydrophilic pocket of the aromatic ring binding region of the active site” (J Med Chem, 1987)

T1: Phenylethanolamine N-methyltransferase (Bos taurus, UniProt P10938)
T1 sequence (P10938 whole entry): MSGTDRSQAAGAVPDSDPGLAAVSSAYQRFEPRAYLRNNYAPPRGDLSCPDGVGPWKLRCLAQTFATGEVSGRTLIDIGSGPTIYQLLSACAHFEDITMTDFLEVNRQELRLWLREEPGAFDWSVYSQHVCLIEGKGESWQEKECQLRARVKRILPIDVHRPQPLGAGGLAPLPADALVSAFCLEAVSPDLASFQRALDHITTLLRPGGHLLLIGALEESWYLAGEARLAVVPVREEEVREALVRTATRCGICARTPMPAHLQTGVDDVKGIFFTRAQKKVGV

B1: Phenylethanolamine N-methyltransferase (Bos taurus), P10938 (protein)
chain: MSGTDRSQAAGAVPDSDPGLAAVSSAYQRFEPRAYLRNNYAPPRGDLSCPDGVGPWKLRCLAQTFATGEVSGRTLIDIGSGPTIYQLLSACAHFEDITMTDFLEVNRQELRLWLREEPGAFDWSVYSQHVCLIEGKGESWQEKECQLRARVKRILPIDVHRPQPLGAGGLAPLPADALVSAFCLEAVSPDLASFQRALDHITTLLRPGGHLLLIGALEESWYLAGEARLAVVPVREEEVREALVRTATRCGICARTPMPAHLQTGVDDVKGIFFTRAQKKVGV

Legend:
[1] = target: T1, Phenylethanolamine N-methyltransferase; test: In vitro inhibition of bovine phenylethylamine N-methyl-transferase (PNMT) using radiochemical assay.
[2] = Ratio of Vmax to Km; design: unit not given here
[3] = compound: COc1ccc2c(c1)C1CC2[C@H](N)C1; test: (§1) In vitro inhibition of Phenylethylamine N-Methyltransferase (PNMT) using radiochemical assay expressed as Vmax
[4] = compound: N[C@@H]1CC2CC1c1cc(O)c(O)cc12; test: as §1
[5] = compound: COc1ccc2c(c1)C1CCC2[C@@H]1N; test: as §1
[6] = compound: COc1cccc2c1C1CC2[C@H](N)C1; test: as §1
[7] = compound: COc1ccc2c(c1)C1CC2[C@H](N)C1; test: (§2) In vitro inhibition of Phenylethylamine N-Methyltransferase (PNMT) using radiochemical assay.
Summary of the method: (§3)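 Bovine adrenal PNMT, partially purified through isoelectric precipitation, was used with phenylethanolamine as the variable substrate. At least three inhibitor concentrations were tested, all below levels giving mixed kinetics. The mix held pH 8.0 phosphate, unlabeled AdoMet (10 μM stock) and [methyl-3H]AdoMet, run 30 min at 37 °C. After a borate quench, product was extracted into toluene/isoamyl alcohol and scintillation counted. Ki and mode came from 1/V vs 1/S plots.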

[8] = compound: COc1ccc2c(c1)C1CCC2[C@@H]1N; test: as §2; summary of the method: as §3
[9] = compound: N[C@@H]1CC2C[C@@H]1c1ccccc12; test: as §2; summary of the method: as §3
[10] = compound: COc1cccc2c1C1CC2[C@H](N)C1; test: as §2; summary of the method: as §3

Molecule	Ki [1] [µM]	further results
Oc1cccc2c1CCNC2	90	
Oc1cc2c(cc1O)CNCC2	5.7	
N[C@@H]1CC2CC1c1c(O)cccc12 (some centres undefined)	> 3000	
N[C@@H]1CC2C[C@@H]1c1ccccc12		Ratio [2]: 0.01
COc1cccc2c1C1CC2[C@H](N)C1 (some centres undefined)	> 2000	Ratio [2]: 0.02
Oc1ccc2c(c1)CNCC2	2.6	
Oc1ccc2c(c1)CCNC2	7.8	
N[C@H]1C2CCC1c1c(O)cccc12 (some centres undefined)	> 4000	
COc1ccc2c(c1)C1CCC2[C@@H]1N (some centres undefined)	735	Ratio [2]: 0.08
COc1cccc2c1C1CCC2[C@@H]1N (some centres undefined)	1100	
COc1ccc2c(c1)C1CC2[C@H](N)C1 (some centres undefined)	1260	Ratio [2]: 0.01
c1ccc2c(c1)CCNC2 [1,2,3,4-TETRAHYDROISOQUINOLINE]	10.3	
COc1cccc2c1CCNC2	550	
COc1ccc2c(c1)CNCC2	20	
COc1cccc2c1CNCC2	3.8	
Oc1cccc2c1CNCC2	1080	
N[C@H]1C2CCC1c1cc(O)ccc12 (some centres undefined)	108	
COc1ccc2c(c1)C1CC2C[C@H]1N (some centres undefined)	> 2000	
NC1C2CC[C@H]1c1ccccc12 (some centres undefined)		Ratio [2]: 0.12
N[C@@H]1CC2CC1c1cccc(O)c12 (some centres undefined)	> 10000	
N[C@@H]1CC2CC1c1cc(O)c(O)cc12 (some centres undefined)		Ratio [2]: 0.06
COc1cccc2c1C1CC2C[C@H]1N (some centres undefined)	> 2000	
B1		Vmax [3]: 0.06 nmol/min/mg; Vmax [4]: 0.44 nmol/min/mg; Vmax [5]: 0.23 nmol/min/mg; Vmax [6]: 0.22 nmol/min/mg; Km [7]: 602 µM; Km [8]: 294 µM; Km [9]: 392 µM; Km [10]: 970 µM
